Legend:
[1] = target: T1, Corticotropin-releasing factor receptor 1 (Homo sapiens, UniProt P34998); test: Binding affinity for corticotropin-releasing factor-1 expressed in […] cells; type: cell-based
T1 sequence (P34998 whole entry): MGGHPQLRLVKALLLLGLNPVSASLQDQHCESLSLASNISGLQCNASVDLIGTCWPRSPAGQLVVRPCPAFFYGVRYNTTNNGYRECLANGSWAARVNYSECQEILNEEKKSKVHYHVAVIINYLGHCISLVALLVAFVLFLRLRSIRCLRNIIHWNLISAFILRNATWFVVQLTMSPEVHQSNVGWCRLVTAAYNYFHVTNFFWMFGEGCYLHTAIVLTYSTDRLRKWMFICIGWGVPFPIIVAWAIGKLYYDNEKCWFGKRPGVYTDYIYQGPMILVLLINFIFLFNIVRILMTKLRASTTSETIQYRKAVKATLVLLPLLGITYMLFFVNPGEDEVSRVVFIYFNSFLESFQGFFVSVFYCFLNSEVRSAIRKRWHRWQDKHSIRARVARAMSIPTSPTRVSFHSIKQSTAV
Outline: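 Cloned human CRF1 receptor expressed in […] cells. Radiolabeled sauvagine used as ligand. Ki derived from dose–response curves over 1 nM to 10 μM. Values are the mean of three or more independent determinations.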

[2] = Terminal half life in rat was determined upon oral administration; type: ADME, organism-based; conditions: in vivo
[3] = Volume distribution in rat was determined upon intravenous administration; conditions: in vivo
[4] = target: T1, Corticotropin-releasing factor receptor 1; test: Inhibition of CRF stimulated cAMP production in CHO cells expressing CRF1 receptor; type: functional, cell-based
[5] = Concentration maximum in brain of rat was determined after 1 hr upon oral administration; type: ADME, organism-based; parameters: route oral
Outline: (§1)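 Male Sprague-Dawley rats given 10 mg/kg intravenously or orally. Plasma clearance, volume of distribution and terminal half-life taken from the iv arm. Plasma and brain Cmax taken after oral dosing. Oral bioavailability estimated. Brain exposure relative to plasma based on AUC (0–6 h).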

[6] = Concentration maximum in plasma of rat was determined after 1 h upon oral administration; type: ADME, organism-based; parameters: route oral; outline: as §1
[7] = Plasma clearance in rat was determined upon i.v. administration; type: ADME, organism-based; conditions: iv; outline: as §1
[8] = Oral bioavailability in Rat upon oral administration; type: ADME, organism-based; conditions: in vivo; outline: as §1
[9] = Terminal half life in rat was determined upon intravenous administration; conditions: in vivo

Compound | Ki [1] | further results
CCCC(CCC)N1CCn2c(=O)n(-c3ccc(OC)nc3)c3nc(C)cc1c32 | 60 nM | 
CCCC(CCC)N1CCn2c(=O)n(-c3ccc(C(F)(F)F)cc3)c3nc(C)cc1c32 | 17 nM | 
CCC(CC)N1CCn2c(=O)n(-c3ccc(Cl)cc3)c3nc(C)cc1c32 | 58 nM | 
CCCCN(CC)c1nc(C)nc2c1c(C)cn2-c1c(C)cc(C)cc1C [CP-154526] |  | T1/2 [2]: 51 h; Vd [3]: 105 L/kg
CCCC(CCC)N1CCn2c(=O)n(-c3ccccc3OC)c3nc(C)cc1c32 | 44 nM | 
COCC(COC)Nc1nc(C)nc2c(-c3ccc(Cl)cc3Cl)c(C)nn12 |  | half-life [2]: 16 h; Vd [3]: 22 L/kg
CCCCN1CCn2c(=O)n(-c3ccc(OC)cc3)c3nc(C)cc1c32 | 8800 nM | 
CCCC(CCC)N1CCn2c(=O)n(-c3ccc(C(C)C)cc3Br)c3nc(C)cc1c32 | 1.1 nM | 
COc1ccc(-n2c(=O)n3c4c(cc(C)nc42)N(C(C)C)CC3)cc1 | > 10000 nM | 
CCCC(CCC)N1CCn2c(=O)n(-c3ccc(OCC)cc3)c3nc(C)cc1c32 | 140 nM | 
CCC(CC)N1CCn2c(=O)n(-c3ccc(OC)cc3C)c3nc(C)cc1c32 | 20 nM | 
CCCC(CCC)N1CCn2c(=O)n(-c3cccc(OC)c3)c3nc(C)cc1c32 | 130 nM | 
CCCC(CCC)N1CCn2c(=O)n(-c3ccc(C(=O)OC)cc3)c3nc(C)cc1c32 | 920 nM | 
CCC(CC)N1CCn2c(=O)n(-c3ccc(OC)cc3)c3nc(C)cc1c32 | 8 nM | 
CCCC(CCC)N1CCn2c(=O)n(-c3ccc(OC)cc3)c3nc(C)cc1c32 | 2 nM | IC50 [4]: 71 nM; Cmax [5]: 1180 ng/g; Cmax [6]: 356 ng/mL; clearance [7]: 53.4 mL/min/kg; bioavailability [8]: 30%; half-life [9]: 1.6 h; Vd [3]: 7.2 L/kg
CCCC(CCC)N1CCn2c(=O)n(-c3ccc(Cl)cn3)c3nc(C)cc1c32 | 23 nM | 
CCCC(CCC)N1CCn2c(=O)n(-c3ccc(Cl)cc3Cl)c3nc(C)cc1c32 | 5.1 nM | 
CCCC(CCC)N1CCn2nc(-c3ccc(Cl)cc3Cl)c3nc(C)cc1c32 | 4.5 nM | 
CCC(CC)N1CCn2c(=O)n(-c3ccc(C(F)(F)F)cc3)c3nc(C)cc1c32 | 170 nM | 
CCCC(CCC)N1CCn2c(=O)n(-c3ccc(Cl)cc3)c3nc(C)cc1c32 | 12 nM | 
CCCC(CCC)N1CCn2c(=O)n(-c3ccc(S(C)(=O)=O)cc3)c3nc(C)cc1c32 | 460 nM | 

Reference: ChEMBL document CHEMBL1141137, “Design and synthesis of tricyclic imidazo[4,5-b]pyridin-2-ones as corticotropin-releasing factor-1 antagonists” (J Med Chem, 2005)
